Screening data from PubChem.
In the library only some 1.2% were active in any assay of this set; here they are far more common.
ARNT-TACC3 inh – ARNT/TACC3 interaction disruption; Q9Y6A5; AlphaScreen His-ARNT PAS-B/GST-TACC3 binding, luminescence; TACC3 fragment carries E629A point mutation; inhibition, % at 9.99 µM; 0.66% of 390,000 active;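 active = mean inhibition of replicates at least 50% and at least half of replicates each reaching 50%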;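 also: 0% = complete ARNT plus TACC3 wells and 100% = ARNT alone without TACC3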
CAL PDZ FP-1 – inhibitors of human CAL PDZ peptide binding. Q9HD26. purified CAL PDZ, TMR-peptide fluorescence polarization, 1 h. inhibition, % at 24.9 µM. 0.92% of 300,000 active. AID 602252;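 active = mean inhibition of at least 30% with at least half of replicates also reaching 30%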;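 also: 0% = DMSO neutral control and 100% = excess unlabeled competitor peptide PRC23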
CAL PDZ FP-2 – human CAL PDZ-peptide interaction inhibition; 0.02% of 330,000 active; purified CAL PDZ, TMR-peptide fluorescence polarization, 1 h; Q9HD26; inhibition, % at 20 µM;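 active = highest replicate inhibition of at least 40%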;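 also: plate controls were DMSO neutral control wells for no effect and unlabeled competitor peptide control wells for full effect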
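System: purified tagged CAL PDZ domain construct (CerCALP). Schedule: 1 h incubation at room temperature before polarization reading. Medium: 25 mM sodium phosphate pH 7.4, 150 mM NaCl, TCEP, IgG, Thesit. Read-out: percent inhibition from loss of millipolarization. Measured by: FP readout, S and P plane fluorescence. Probe or stimulus: fluorescent TMR peptide probe.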
An asterisk follows results filed as active; · = no result shown; + = active, no number.

SMILES	ARNT-TACC3 inh	CAL PDZ FP-1	CAL PDZ FP-2
C[C@@H]1CN([C@@H](C)CO)C(=O)c2cc(NC(=O)Nc3ccc(C(F)(F)F)cc3)ccc2O[C@@H](C)CCCCO[C@H]1CN(C)Cc1ccc2c(c1)OCO2	43.1	·	·
COc1cc(SC)ccc1C(=O)NC1CCCCC1	-1.7	46.6*	-1.2
CN1C(=O)c2cc(NC(=O)NCc3ccccc3)ccc2OC[C@@H]2O[C@@H](CC(=O)O)CC[C@@H]21	-0.5	·	·
Cc1noc(C)c1NC(=O)Nc1ccc2c(c1)C(=O)N([C@H](C)CO)C[C@@H](C)[C@@H](CN(C)Cc1ccc(C(=O)O)cc1)OCCCC[C@@H](C)O2	-0.8	·	·
CCOP(=O)(OCC)/C(C#N)=C(\O)c1ccc(OC)cc1	-2.9	5.6	-1.4
CO[C@@H]1CN(C)C(=O)c2ccc(NC(=O)C3CCC3)cc2OC[C@@H](C)N(C)C[C@@H]1C	-10.5	·	·
CCN(CC)C(=O)Nc1ccc(C(=O)OC)cc1	2.5	-6.7	-2.5
CO[C@H]1CN(C)C(=O)c2cc(NC(=O)C3CC3)ccc2OC[C@@H](C)N(C(=O)c2cnccn2)C[C@@H]1C	-7.7	·	·
O=C(O)C1Cc2ccccc2CN1S(=O)(=O)/C=C/c1ccccc1 (stereo not given)	46.3*	·	-0.6
C[C@@H]1CN([C@@H](C)CO)C(=O)c2cccc(NS(=O)(=O)c3cn(C)cn3)c2O[C@H]1CN(C)Cc1ccc(C(=O)O)cc1	-2.5	·	·
CCC(CO)NCc1ccc(OC2CCCC2)cc1 (stereo not given)	-11.6	46.9*	-0.4
O=C(N/N=C/c1ccco1)c1cnccn1	13.7	-0.5	0.6
CCNC(=S)N1CCN(c2ccccn2)CC1	-2.1	0.0	0.2
CO[C@H]1CN(C)C(=O)c2cc(NC(=O)c3ccccc3)ccc2OC[C@@H](C)N(CC2CC2)C[C@@H]1C	-9.7	·	·
COc1ccc(C2=Nn3c(nnc3-c3ccccn3)SC2)cc1OC	82.9*	1.7	1.4
CC(C)(Oc1ccc(Cl)cc1)C(=O)NCc1ccc(S(N)(=O)=O)cc1	-3.7	77.3*	-0.3
CCC(C(=O)OCn1nnc2ccccc2c1=O)c1ccccc1 (stereo not given)	-0.6	54.3*	-0.9
CCOC(=O)C1=C(C)N=c2s/c(=C\c3cccn3C)c(=O)n2C1c1cccc(OC)c1OC (stereo not given)	17.6	-3.2	0.1
CCNc1nc(NCC)nc(C(=O)Nc2ccccc2)n1	96.4*	-2.8	-1.0
CSC(=S)NN=C(C)c1cccc(C)n1	58.9*	2.8	-0.1
COCc1nnc(NC(=O)c2cccc(NC(=O)C(C)C)c2)s1	-7.3	-2.4	2.1
Clc1ccc(C(c2ccccc2Cl)C(Cl)Cl)cc1 (stereo not given)	48.2*	0.1	0.8
CO[C@H]1CN(C)C(=O)c2cc(NC(=O)C3CCOCC3)ccc2OC[C@@H](C)N(C(C)=O)C[C@H]1C	-0.6	·	·
CC(=O)Nc1nnc(-c2ccccn2)o1	15.4	1.0	-2.8
CN(Cc1ccccc1)C(=O)CN1C(=O)NC2(CCCC2)C1=O	-4.8	-1.0	-1.0
SMILES	ARNT-TACC3 inh	CAL PDZ FP-1	CAL PDZ FP-2
O=C(N[C@@H]1CC[C@H](CCn2cc(Cc3ccccc3)nn2)O[C@@H]1CO)c1ccccn1	-2.6	·	·
O=C1C(Cl)=C(Nc2ccc3cn[nH]c3c2)C(=O)c2ccccc21	-4.9	3.9	·
CO[C@H]1CN(C)C(=O)c2cccc(C#N)c2OCC[C@H]2CC[C@@H](OC)[C@H](CN(C)C(=O)[C@@H]1C)O2	0.2	·	·
O=C1C=C(Nc2ccccc2)c2ccccc2C1=O	·	-3.0	-1.3
CN(C)c1ccc(NC(=O)c2ccc3c(c2)nnn3C)cc1	-3.0	2.5	-1.0
Cc1ccc(C)c(-n2c(SCC(=O)N3CCCC3)nnc2-c2ccccn2)c1	46.0*	·	0.1
Cc1nnc(SCc2ccccn2)n(N)c1=O	+	-0.9	-2.1
O=C(Nn1cc(C(=O)Nc2ccccc2F)c2ccccc2c1=O)c1cnccn1	60.4*	19.3	-1.8
CCOC(=O)C1=C(C)N=c2s/c(=C/c3cccc([N+](=O)[O-])c3O)c(=O)n2C1c1cc(OC)c(OC)c(OC)c1 (stereo not given)	73.8*	0.4	·
COc1ccccc1-n1c(SCC(N)=O)nnc1-c1ccccc1	-7.2	-0.5	-2.6
CNC(=O)C1=C[C@H](c2ccc(C(=O)OC)cc2)C[C@H](OCCCCO)O1	4.6	·	·
O=C1NC(=O)/C(=C\c2ccc(N3CCOCC3)o2)N1	0.9	2.3	0.6
CCCCCC(=O)Nc1ccc(Cl)cn1	10.1	-6.2	-0.3
COc1ccc(CNC(=O)c2nc(S(=O)(=O)Cc3ccccc3)ncc2Cl)cc1	-4.0	0.2	-2.4
CNC[C@H]1Oc2ccc(NC(=O)CCC(F)(F)F)cc2CC(=O)N([C@H](C)CO)C[C@@H]1C	0.0	·	·
COC(=O)c1cc2ccccc2c(-c2c(OC)c(C(=O)OC)cc3ccccc23)c1OC	10.3	-3.6	-0.2
C[C@H]1CN([C@@H](C)CO)C(=O)c2cc(NC(=O)C3CC3)ccc2O[C@@H]1CN(C)C(=O)Nc1ccc(C(F)(F)F)cc1	-4.5	·	·
S=C(N/N=C/c1ccc(Cl)cc1)N1CCOCC1	60.6*	-0.9	-1.6
COc1ccc(OC)c(C(c2nnnn2C2CCCC2)N2CCc3ccccc3C2)c1 (stereo not given)	-3.2	-1.6	·
O=C(CN1C(=O)c2ccccc2C1=O)NCC(=O)OCC(=O)c1ccc(Br)cc1	·	-2.2	0.3
COc1ccccc1CNS(=O)(=O)c1cc(CN2C(=O)c3cccnc3C2=O)ccc1OC	21.9	-3.9	-0.9
CCc1ccc(S(=O)(=O)/N=C2\C=C(Nc3ccc(C(=O)O)cc3)C(=O)c3ccccc32)cc1	73.7*	1.8	0.5
CN(C)C(=O)c1cccc(-c2ccc3c(c2)[C@H]2[C@H](CCN2C(=O)C2CCOCC2)[C@@H](CO)N3)c1	-1.8	·	·
CC(C)C(NC(=O)C1(NC(=O)OCc2ccccc2)CCCC1)C(=O)O (stereo not given)	-52.7	·	-1.3
COc1ccc(C(=O)Nc2ccncc2)c(OC)c1	-6.1	-6.2	-0.1
C=CCOc1ccccc1C(=O)/C=C1/C(=O)Nc2ccccc21	11.8	70.3*	·
COc1ccc(C(=O)OCC(=O)Nc2nnc(-c3ccccc3)o2)cc1	·	-0.2	0.2
CN1CCN(C(=O)C[C@H]2CC[C@H]3[C@H](COc4ccc(NC(=O)c5ccc(F)c(F)c5)cc4C(=O)N3C)O2)CC1	-11.1	·	·
Cc1cccc(C)c1NC(=O)NCCCN1CCN(c2ccccc2)CC1	1.9	51.3*	-0.5
Cc1ccnc(NC(=O)CNC(=O)c2sc3ccccc3c2Cl)c1	-14.4	-7.1	-0.3
